# In ChEMBL document CHEMBL5236619, “Design and Optimization of 1H-1,2,3-Triazole-4-carboxamides as Novel, Potent, and Selective Inverse Agonists and Antagonists of PXR” (J Med Chem, 2022):
# Active and inactive are the calls of the source. The rule behind the calls is not given here.
# Columns and labels:
# [1] = target: T1, PXR (NR1I2) ligand binding domain (Homo sapiens, UniProt O75469); experiment: Inhibition of BODIPY FL vindoline binding to recombinant human GST-tagged PXR LBD (111 to 434 residues) expressed in baculovirus infected insect cells at 10 uM incubated for 1 mins under shaking condition followed by 60 mins under dark condition by TR-FRET assay relative to control; conditions: probe BODIPY FL vindoline, time 61 min
# T1 sequence (O75469 whole entry): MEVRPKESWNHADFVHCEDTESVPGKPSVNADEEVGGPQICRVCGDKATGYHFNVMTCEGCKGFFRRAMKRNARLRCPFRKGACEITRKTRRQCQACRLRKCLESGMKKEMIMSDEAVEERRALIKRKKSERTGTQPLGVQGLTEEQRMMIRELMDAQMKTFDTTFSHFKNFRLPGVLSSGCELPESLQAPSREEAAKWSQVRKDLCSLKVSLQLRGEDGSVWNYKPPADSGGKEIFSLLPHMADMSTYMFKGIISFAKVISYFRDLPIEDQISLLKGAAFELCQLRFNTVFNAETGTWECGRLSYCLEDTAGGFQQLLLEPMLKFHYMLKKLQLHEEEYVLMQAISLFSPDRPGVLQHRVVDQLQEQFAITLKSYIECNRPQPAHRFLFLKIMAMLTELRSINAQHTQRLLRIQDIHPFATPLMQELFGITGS
# [2] = target: T2, Nuclear receptor subfamily 1 group I member 2 (Homo sapiens, UniProt O75469); experiment: Inverse agonist activity at human PXR in human HepG2 cells co-expressing luciferase gene under control of CYP3A4 promoter assessed as inhibition of receptor basal activity incubated for 24 hrs by luminescence based analysis; type: cell-based
# T2 sequence (O75469 whole entry): T1 sequence (O75469 whole entry)
# PXR (NR1I2) [3] = target: T3, PXR (NR1I2) (Homo sapiens, UniProt O75469); experiment: Inverse agonist activity at human PXR in human HepG2 cells co-expressing luciferase gene under control of CYP3A4 promoter assessed as inhibition in receptor basal activity at 10 uM incubated for 24 hrs by luminescence based analysis relative to control; type: cell-based
# T3 sequence (O75469 whole entry): T1 sequence (O75469 whole entry)
# [4] = target: T2, Nuclear receptor subfamily 1 group I member 2; experiment: Agonist activity at human PXR in human HepG2 cells co-expressing luciferase gene under control of CYP3A4 promoter assessed as transcriptional activation at 30 uM incubated for 24 hrs by luminescence based analysis; type: cell-based; conditions: hepg2, 24 h
# [5] = target: T2, Nuclear receptor subfamily 1 group I member 2; experiment: Inhibition of BODIPY FL vindoline binding to recombinant human GST-tagged PXR LBD (111 to 434 residues) expressed in baculovirus infected insect cells incubated for 1 mins under shaking condition followed by 60 mins under dark condition by TR-FRET assay
# [6] = target: T2, Nuclear receptor subfamily 1 group I member 2; experiment: Inverse agonist activity at human PXR in human HepG2 cells co-expressing luciferase gene under control of CYP3A4 promoter assessed as inhibition in receptor basal activity at 30 uM incubated for 24 hrs by luminescence based analysis; conditions: hepg2, 24 h
# [7] = target: T4, Nuclear receptor subfamily 1 group I member 2 (Mus musculus, UniProt O54915); experiment: Effect on mouse PXR activity by luciferase reporter assay
# T4 sequence (O54915 whole entry): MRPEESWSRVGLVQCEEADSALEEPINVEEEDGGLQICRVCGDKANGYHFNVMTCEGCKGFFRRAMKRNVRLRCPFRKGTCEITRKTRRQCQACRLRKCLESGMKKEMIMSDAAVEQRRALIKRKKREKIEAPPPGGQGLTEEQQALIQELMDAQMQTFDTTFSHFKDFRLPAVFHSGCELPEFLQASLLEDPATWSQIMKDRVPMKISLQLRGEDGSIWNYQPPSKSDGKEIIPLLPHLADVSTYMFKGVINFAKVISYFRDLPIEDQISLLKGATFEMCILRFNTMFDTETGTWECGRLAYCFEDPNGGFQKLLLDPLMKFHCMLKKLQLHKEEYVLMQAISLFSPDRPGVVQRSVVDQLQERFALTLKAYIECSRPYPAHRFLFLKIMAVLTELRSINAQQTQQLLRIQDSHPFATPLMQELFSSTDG
# How it was run: (§1)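 Run in agonistic mode (compound alone) or antagonistic mode (compound plus an agonist). Each concentration tested in quadruplicate, at least three times. % activation or % inhibition plotted against concentration, with EC50 or IC50 derived from a sigmoidal dose–response fit.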
# HepG2 [8] = experiment: Effect on CAR activity in human HepG2 cells co-expressing luciferase gene under control of CYP3A4 promoter by luciferase reporter assay; type: cell-based
# [9] = target: T5, Bile acid receptor (Homo sapiens) (UniProt Q96RI1); experiment: Effect on FXR activity in GeneBLAzer FXR-UAS-bla HEK 293T cells by fluorescence based analysis; type: cell-based; how it was run: as §1
# T5 sequence (whole entry): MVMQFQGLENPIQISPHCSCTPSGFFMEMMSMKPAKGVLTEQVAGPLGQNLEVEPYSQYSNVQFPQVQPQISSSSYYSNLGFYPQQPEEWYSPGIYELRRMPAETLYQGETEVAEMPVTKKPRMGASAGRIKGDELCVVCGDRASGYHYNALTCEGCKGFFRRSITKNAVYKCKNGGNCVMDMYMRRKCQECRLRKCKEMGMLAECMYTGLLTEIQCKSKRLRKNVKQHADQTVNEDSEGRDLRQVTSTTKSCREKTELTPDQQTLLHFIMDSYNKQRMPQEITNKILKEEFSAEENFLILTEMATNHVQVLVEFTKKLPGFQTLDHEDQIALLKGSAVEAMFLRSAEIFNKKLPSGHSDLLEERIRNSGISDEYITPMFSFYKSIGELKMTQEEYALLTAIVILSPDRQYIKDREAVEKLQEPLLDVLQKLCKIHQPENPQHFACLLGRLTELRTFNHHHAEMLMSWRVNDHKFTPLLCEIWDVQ
# [10] = target: T6, Oxysterols receptor LXR-alpha (Homo sapiens) (UniProt Q13133); experiment: Effect on LXRalpha activity in GeneBLAzer LXRalpha-UAS-bla HEK 293T cells by fluorescence based analysis; type: cell-based; how it was run: as §1
# T6 sequence (whole entry): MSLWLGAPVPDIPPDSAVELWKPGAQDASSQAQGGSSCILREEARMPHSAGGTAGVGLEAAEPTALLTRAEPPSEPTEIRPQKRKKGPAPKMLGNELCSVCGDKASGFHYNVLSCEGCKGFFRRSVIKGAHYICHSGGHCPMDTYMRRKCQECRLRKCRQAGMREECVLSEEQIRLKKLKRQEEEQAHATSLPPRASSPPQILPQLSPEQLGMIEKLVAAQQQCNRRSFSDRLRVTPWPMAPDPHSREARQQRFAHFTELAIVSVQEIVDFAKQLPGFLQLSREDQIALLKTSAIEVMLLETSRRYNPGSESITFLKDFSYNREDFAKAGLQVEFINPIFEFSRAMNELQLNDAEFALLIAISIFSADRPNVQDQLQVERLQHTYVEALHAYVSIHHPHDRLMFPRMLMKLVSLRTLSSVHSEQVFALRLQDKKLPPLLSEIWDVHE
# [11] = target: T7, Vitamin D3 receptor (Homo sapiens) (UniProt P11473); experiment: Effect on VDR activity in GeneBLAzer VDR-UAS-bla HEK 293T cells by fluorescence based analysis; type: cell-based; how it was run: as §1
# T7 sequence (whole entry): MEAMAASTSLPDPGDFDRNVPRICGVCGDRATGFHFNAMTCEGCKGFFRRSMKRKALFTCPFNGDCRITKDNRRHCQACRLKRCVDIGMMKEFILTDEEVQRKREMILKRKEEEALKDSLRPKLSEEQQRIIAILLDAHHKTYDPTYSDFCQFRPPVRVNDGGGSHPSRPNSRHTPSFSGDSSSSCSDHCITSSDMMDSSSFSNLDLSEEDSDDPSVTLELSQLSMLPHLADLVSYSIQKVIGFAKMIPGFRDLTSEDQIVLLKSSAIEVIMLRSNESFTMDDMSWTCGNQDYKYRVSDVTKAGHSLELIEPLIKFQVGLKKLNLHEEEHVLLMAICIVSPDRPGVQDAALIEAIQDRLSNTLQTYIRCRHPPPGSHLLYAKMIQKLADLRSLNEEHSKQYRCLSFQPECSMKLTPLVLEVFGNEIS
# HEK-293T = experiment: Cytotoxicity against HEK293T cells assessed as reduction in cell viability measured after 24 to 72 hrs by celltiter-glo luminescent cell viability assay; type: toxicity, cell-based; conditions: human, time 24-72 hrs
# How it was run: (§2)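 Cells seeded at 2,500 per well for 1-day or 5,000 per well for 3-day exposure. Viability read by CellTiter-Glo luminescence. Staurosporine (56 μM) set as 100% cytotoxicity. Each concentration run in quadruplicate, at least three times. % cytotoxicity plotted and fitted to a sigmoidal dose–response curve. Means and SDs from three independent experiments.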
# HepG2 [12] = experiment: Cytotoxicity against human HepG2 cells assessed as reduction in cell viability measured after 24 to 72 hrs by celltiter-glo luminescent cell viability assay; type: toxicity, cell-based; conditions: time 24-72 hrs; how it was run: as §2
# [13] = Cytotoxicity against […] Hepa1-6 cells assessed as reduction in cell viability measured after 24 to 72 hrs by celltiter-glo luminescent cell viability assay; type: toxicity, cell-based; conditions: time 24-72 hrs; how it was run: as §2
# HepaRG = experiment: Cytotoxicity against human HepaRG cells assessed as reduction in cell viability measured after 24 to 72 hrs by celltiter-glo luminescent cell viability assay; type: toxicity, cell-based; conditions: time 24-72 hrs; how it was run: as §2
# PXR (NR1I2) [14] = target: T3, PXR (NR1I2); experiment: Antagonist activity at human PXR in human HepG2 cells co-expressing luciferase gene under control of CYP3A4 promoter assessed as inhibition in rifampicin-induced receptor activation at 10 uM incubated for 24 hrs by luminescence based analysis relative to control; type: cell-based
# [15] = target: T2, Nuclear receptor subfamily 1 group I member 2; experiment: Antagonist activity at human PXR in human HepG2 cells co-expressing luciferase gene under control of CYP3A4 promoter assessed as inhibition in rifampicin-induced receptor activation at 30 uM incubated for 24 hrs by luminescence based analysis; type: cell-based; conditions: hepg2, 24 h
# [16] = target: T2, Nuclear receptor subfamily 1 group I member 2; experiment: Agonist activity at human PXR in human HepG2 cells co-expressing luciferase gene under control of CYP3A4 promoter assessed as transcriptional activation incubated for 24 hrs by luminescence based analysis
# [17] = target: T2, Nuclear receptor subfamily 1 group I member 2; experiment: Agonist activity at human PXR in human HepG2 cells co-expressing luciferase gene under control of CYP3A4 promoter assessed as transcriptional activation at 10 uM incubated for 24 hrs by luminescence based analysis relative to control
smiles,measurement,setting,value
COc1ccc(OC)c(-n2nnc(C(=O)Nc3cc(C(C)(C)C)ccc3OCCN3CCOCC3)c2C)c1,"inhibition at 1.017 h, 10 µM",[1],68%
same,IC50,[2],1400 nM
same,"inhibition at 24 h, 10 µM",PXR (NR1I2) [3],81%
same,Activity,[4],Not Active
CCC[C@H](C)Oc1ccc(C(C)(C)C)cc1NC(=O)c1nnn(-c2cc(C)ccc2OC)c1C,IC50,[5],4 nM
same,"inhibition at 1.017 h, 10 µM",[1],90%
same,Activity,[4],Not Active
same,INH,[6],Not Active
same,Activity,[7],Not Active
same,Activity,HepG2 [8],inactive
same,Activity,[9],inactive
same,Activity,[10],inactive
same,Activity,[11],inactive
same,Activity,HEK-293T,Non-Toxic
same,Activity,HepG2 [12],Non-Toxic
same,Activity,[13],Non-Toxic
same,Activity,HepaRG,Non-Toxic
COc1ccc(OC)c(-n2nnc(C(=O)Nc3cc(N(C)C)cc(C(C)(C)C)c3)c2C)c1,"inhibition at 24 h, 10 µM",PXR (NR1I2) [14],110%
same,Activity,[4],Not Active
COc1ccc(OC)c(-n2nnc(C(=O)Nc3cccc(N4CCCCC4)c3)c2C)c1,"inhibition at 1.017 h, 10 µM",[1],50%
same,"inhibition at 24 h, 10 µM",PXR (NR1I2) [3],36%
same,Activity,[4],Not Active
same,inhibition (INH),[15],Not Active
COc1ccc(OC)c(-n2nnc(C(=O)Nc3ccccc3)c2C)c1,inhibition (INH),"[5]; human, 1.017 h, time 61 min",Not Active
same,EC50,[16],25000 nM
same,"activity at 24 h, 10 µM",[17],33%
same,INH,[6],Not Active
same,inhibition (INH),[15],Not Active
CCC[C@@H](C)Oc1ccc(C(C)(C)C)cc1NC(=O)c1nnn(-c2cc(C)ccc2OC)c1C,IC50,[5],11 nM
same,EC50,[16],8.1 nM
same,INH,[6],Not Active
CCCOc1ccc(C(C)(C)C)cc1NC(=O)c1nnn(-c2cc(OC)ccc2OC)c1C,"inhibition at 1.017 h, 10 µM",[1],79%
same,"inhibition at 24 h, 10 µM",PXR (NR1I2) [3],114%
same,Activity,[4],Not Active
CCCC(C)Oc1ccc(C(C)(C)C)cc1NC(=O)c1nnn(-c2cc(OC)ccc2OC)c1C (racemic),"inhibition at 1.017 h, 10 µM",[1],90%
same,"inhibition at 24 h, 10 µM",PXR (NR1I2) [3],117%
same,Activity,[4],Not Active
CNc1cc(NC(=O)c2nnn(-c3cc(OC)ccc3OC)c2C)cc(C(C)(C)C)c1,"inhibition at 24 h, 10 µM",PXR (NR1I2) [14],109%
same,Activity,[4],Not Active
